Test results taken from ChEMBL document CHEMBL1121432, “Tricyclics with analgesic and antidepressant activity. 1. [[(Alkylamino)ethyl]thio]dibenz[b,f]oxepins and 10,11-dihydro derivatives” (1980).

What was measured:
Format in all cases: functional
[1] = tested on: Mus musculus; assay: Antidepressant activity to prevent tetrabenazine induced ptosis (TBZ) in mice after intraperitoneal administration; settings: ip
[2] = tested on: Mus musculus; assay: Analgesic activity for the inhibition of phenylquinone induced writhing (PQW) after subcutaneous administration to mice; settings: sc
[3] = tested on: Mus musculus; assay: Delay in response to noxious heat stimuli in mice by tail flick method after subcutaneous administration; settings: sc
[4] = tested on: Mus musculus; assay: Anticonvulsant activity to prevent pentamethylenetetrazole (MTZ) induced lethality in mice after oral administration
[5] = tested on: Mus musculus; assay: Antipsychotic activity to prevent amphetamine induced lethality in mice after oral administration
How it was run: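 Male CD-1 mice in groups of ten, 18-28 g, dosed orally; controls got distilled water-Tween 80. d-Amphetamine sulfate 21 mg/kg sc 60 min post-drug, then aggregated five per wire cage at 80-84 °F. Dead mice replaced by marked untreated mice every 15 min. Deaths counted at 5 h post-amphetamine.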

[6] = tested on: Mus musculus; assay: Tested for antipsychotic activity to prevent amphetamine induced lethality in mice after intraperitoneal administration; settings: ip
How it was run: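 Male CD-1 mice in groups of ten, 18-28 g, dosed ip; controls got distilled water-Tween 80. d-Amphetamine sulfate 21 mg/kg sc 60 min later, then aggregated five per wire cage at 80-84 °F. Dead mice replaced by marked untreated mice every 15 min. Deaths counted at 5 h post-amphetamine.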

[7] = tested on: Mus musculus; assay: Tested for analgesic activity for the inhibition of phenylquinone induced writhing (PQW) after oral administration to mice

Row | Compound | ED50 [1] [mg/kg] | ED50 [2] [mg/kg] | ED50 [3] [mg/kg] | ED50 [4] [mg/kg] | ED50 [5] [mg/kg] | ED50 [6] [mg/kg] | ED50 [7] [mg/kg]
1 | CNCCSC1Cc2ccccc2Oc2ccccc21 (stereo not given) | 0.9 | 4.8 | 11.6 | 50 | > 20 |  | 
2 | c1ccc2c(c1)CC(SCCN1CCOCC1)c1ccccc1O2 (stereo not given) | > 20 | < 25 | > 25 | > 50 | > 20 |  | 
3 | CN(C)CCSC1=Cc2ccccc2Oc2ccccc21 | 8.4 | 5.8 | > 25 | 50 | > 20 |  | 
4 | CN(CCSC1=Cc2ccccc2Oc2ccccc21)CC1CC1 | > 20 | 6 | > 25 | > 50 |  |  | 
5 | CNCCSC1Cc2ccccc2Oc2ccc(SC)cc21 (stereo not given) | 12.7 | 6.4 | > 25 | 50 | > 20 |  | 
6 | CN(C)CCSC1=Cc2ccccc2Oc2ccc(F)cc21 |  | 10.3 | 23.9 | > 50 | > 20 |  | 
7 | CNCCSC1=Cc2ccccc2Oc2ccccc21 |  |  | 11.6 | 50 |  | > 20 | 
8 | CNCCSC1=Cc2ccccc2Oc2ccc(SC)cc21 | 6.1 | < 25 | > 25 | > 50 | > 20 |  | 
9 | O=C(c1ccc(F)cc1)C1CCN(CCSC2Cc3ccccc3Oc3ccccc32)CC1 (stereo not given) | > 20 | 10.9 | > 25 | > 50 | > 20 |  | 9.5
10 | CSc1ccc2c(c1)C(SCCN(C)C)Cc1ccccc1O2 (stereo not given) | 16 | 10.4 | > 25 | > 50 | > 20 |  | 
11 | CN(C)CCSC1Cc2ccccc2Oc2ccccc21 (stereo not given) |  | > 25 | > 25 | 50 | > 20 |  | 
12 | CSc1ccc2c(c1)C(SCCN(C)C)=Cc1ccccc1O2 | 9.4 | 5.3 | 14.1 | > 50 | > 20 |  | 
13 | CNCCSC1Cc2ccccc2Oc2ccc(Cl)cc21 (stereo not given) | 1.5 | 5.3 | 22.4 | < 50 | > 20 |  | 11.3
14 | CNCCSC1=Cc2ccccc2Oc2ccc(Cl)cc21 | 5.9 | 16 | > 25 | > 50 | > 20 |  | 
15 | Br.CCN(CC)CCSC1Cc2ccccc2Oc2ccc(SC)cc21 (stereo not given) | > 20 | 25 | > 25 | > 50 | > 20 |  | 
16 | Br.CN1CCN(CCSC2Cc3ccccc3Oc3ccccc32)CC1 (stereo not given) | > 20 | 6.3 | > 25 | > 50 |  |  | 
17 | CN(C)CCSC1Cc2ccccc2Oc2ccc(Cl)cc21 (stereo not given) |  | < 25 | > 25 | 30 |  |  | 
18 | C1=C(SCCN2CCOCC2)c2ccccc2Oc2ccccc21 |  | > 25 | > 25 | > 50 |  |  | 
19 | CSc1ccc2c(c1)C(SCCN(C(C)C)C(C)C)=Cc1ccccc1O2 | 25 | > 25 | > 25 | > 50 |  |  | 
20 | CN(C)CCSC1=Cc2ccccc2Oc2ccc(Cl)cc21 | > 20 | > 25 | > 25 | > 50 | > 20 |  | 
21 | CCNCCSC1Cc2ccccc2Oc2ccccc21 (stereo not given) | 20 | 6.6 | > 25 | > 50 |  |  | 

Row | Compound | ED50 [1] [mg/kg] | ED50 [2] [mg/kg] | ED50 [3] [mg/kg] | ED50 [4] [mg/kg] | ED50 [5] [mg/kg] | ED50 [6] [mg/kg] | ED50 [7] [mg/kg]
22 | CNCCSC1Cc2ccccc2Oc2ccc(F)cc21 (stereo not given) | 0.8 |  | 5.1 | 31.6 | > 20 |  | 
23 | CCN(CC)CCSC1=Cc2ccccc2Oc2ccccc21 | > 20 | 25 | > 25 | > 50 | > 20 |  | 
24 | c1ccc(CCNCCSC2Cc3ccccc3Oc3ccccc32)cc1 (stereo not given) | > 20 | 9.3 | > 25 | > 50 | 23 |  | 
25 | C1=C(SCCNCCc2ccccc2)c2ccccc2Oc2ccccc21 | > 20 | 13.6 | > 25 | > 50 | > 20 |  | 
26 | CN(C)CCSC1Cc2ccccc2Oc2ccc(F)cc21 (stereo not given) | 2 |  | 7.9 | 52.3 | > 20 |  | 
27 | Fc1ccc2c(c1)C(SCCNCC1CC1)Cc1ccccc1O2 (stereo not given) | > 20 | 10.7 | > 25 | > 50 | > 20 |  | 
28 | CCN(CC)CCSC1Cc2ccccc2Oc2ccc(Cl)cc21 (stereo not given) | > 20 | 14.8 | > 25 | > 50 |  |  | 
29 | CCN(CC)CCSC1=Cc2ccccc2Oc2ccc(SC)cc21 | > 20 | > 25 | > 25 | > 50 | > 20 |  | 
30 | C=CCNCCSC1Cc2ccccc2Oc2ccc(F)cc21 (stereo not given) | 3.5 | 10.6 | > 25 | > 50 | > 20 |  | 
31 | Fc1ccc2c(c1)C(SCCNCCc1ccccc1)Cc1ccccc1O2 (stereo not given) |  | > 10 | > 25 | > 50 | > 20 |  | 
32 | CCN(CC)CCSC1Cc2ccccc2Oc2ccccc21 (stereo not given) | > 20 | 6.9 | > 25 | > 50 | > 20 |  | 
33 | C#CCN(C)CCSC1=Cc2ccccc2Oc2ccccc21 | 12.2 | 25 | > 25 | > 50 |  |  | 
34 | CCN(C)CCSC1=Cc2ccccc2Oc2ccccc21 | 20 | 25 | > 25 | > 50 |  |  | 
35 | CCN(C)CCSC1=Cc2ccccc2Oc2ccc(SC)cc21 |  | 25 | > 25 | > 50 | > 20 |  | 
36 | CC(C)=CCN1CC[C@]2(C)c3cc(O)ccc3C[C@H]1[C@H]2C [(+)-PENTAZOCINE] |  | 2.4 | 14.6 | > 25 | > 20 |  | 
37 | CN(C)CCCN1c2ccccc2Sc2ccc(Cl)cc21 [CHLORPROMAZINE] |  |  |  | > 50 | 2.8 |  | 
38 | CN1C(=O)CN=C(c2ccccc2)c2cc(Cl)ccc21 [DIAZEPAM] |  |  |  | 1.4 | > 20 |  | 
39 | CNCCSC1=Cc2ccccc2Oc2ccc(F)cc21 [FLURADOLINE] | 0.32 |  | 11.3 | > 50 | > 50 |  | 24.7
40 | CN(C)CCCN1c2ccccc2CCc2ccccc21 [IMIPRAMINE] | 1.3 | 11 | > 25 | 50 | > 20 |  | 
41 | CN1CC[C@]23c4c5ccc(O)c4O[C@H]2[C@@H](O)C=C[C@H]3[C@H]1C5 [MORPHINE] | 8.1 | 0.36 |  | > 25 | > 20 |  | 
